Tests used:
[1] = system: Human immunodeficiency virus 1; assay: Antiviral activity against recombinant HIV1 YU2 in Cf2Th-CCR5 cells assessed as viral infectivity by luciferase assasy relative to JRC-II-191; type: functional, isolate YU2
[2] = target: Envelope glycoprotein gp160 (Human immunodeficiency virus type 1 group M subtype B (isolate YU-2)(HIV-1), UniProt P35961); assay: Binding affinity to HIV1 YU2 gp120 by isothermal titration calorimetry assay; parameters: species or system Human immunodeficiency virus type 1 (isolate YU2)
In short: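 ITC at 25 °C. Cell held gp120 at about 2 μM in PBS pH 7.4 with 2% DMSO. Heat per injection taken from the integrated signal. Kd from a single run unless noted otherwise.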

In the case of `CC1(C)CC(NC(=O)C(=O)Nc2ccc(Cl)c(F)c2)CC(C)(C)N1`, the “fold change (FC)” value [1] is reported as 1.

In the case of `CC1(C)CC(NC(=O)CC(=O)Nc2ccc(Br)cc2)CC(C)(C)N1`, the “fold change (FC)” value [1] is reported as 0.

In the case of `CC1(C)CC(NC(=O)CCC(=O)Nc2ccc(Br)cc2)CC(C)(C)N1`, the “fold change (FC)” value [1] is reported as 0.

In the case of `CN(C(=O)C(=O)NC1CC(C)(C)NC(C)(C)C1)c1ccc(Cl)cc1`, the “fold change (FC)” value [1] is reported as 0.

For `CN(C(=O)C(=O)Nc1ccc(Cl)c(F)c1)C1CC(C)(C)NC(C)(C)C1`, the “fold change (FC)” value [1] was 0.

With `CC1(C)CC(NCC(=O)Nc2ccc(Cl)c(F)c2)CC(C)(C)N1` the “fold change (FC)” value [1] was 0.

`CC(C)(C)OC(=O)N1CCC(NC(=O)C(=O)Nc2ccc(Cl)c(F)c2)CC1` was tested, and the “fold change (FC)” value [1] was 0.

With `O=C(Nc1ccc(Cl)c(F)c1)C(=O)NC1CCN(C(=O)c2ccccc2)CC1` the “fold change (FC)” value [1] was 0.

For `CCN1CCC(CNC(=O)C(=O)Nc2ccc(Cl)c(F)c2)CC1`, the “fold change (FC)” value [1] was 0.2.

In the case of `CC1(C)C2CCC1(C)C(NC(=O)C(=O)Nc1ccc(Cl)c(F)c1)C2` (stereo not drawn), the Kd [2] is reported as “Not Active” and the “fold change (FC)” value [1] is reported as 0.

For `CC1(C)CC(NC(=O)C(=O)Nc2ccc(Cl)c(F)c2)CC(C)(C)[N+]1(C)[O-]` (stereo not drawn), the “fold change (FC)” value [1] was 0.23.

For `CN1CCCC(ONC(=O)C(=O)Nc2ccc(Cl)c(F)c2)C1` (stereo not drawn), the “fold change (FC)” value [1] was 0.

In the case of `CC1CCCCN1C(C)CNC(=O)C(=O)Nc1ccc(Cl)c(F)c1` (stereo not drawn), the “fold change (FC)” value [1] is reported as 0.

For `CC1CN(CCNC(=O)C(=O)Nc2ccc(Cl)c(F)c2)CC(C)O1` (stereo not drawn), the “fold change (FC)” value [1] was 0.

In the case of `CC(C)(CNC(=O)C(=O)Nc1ccc(Cl)c(F)c1)N1CCOCC1`, the “fold change (FC)” value [1] is reported as 0.

With `CN1CCC(CNC(=O)C(=O)Nc2ccc(Cl)c(F)c2)(N(C)C)CC1` the “fold change (FC)” value [1] was 0.1.

With `CCn1ncnc1C(C)NC(=O)C(=O)Nc1ccc(Cl)c(F)c1` (stereo not drawn) the “fold change (FC)” value [1] was 0.

For `CCc1n[nH]c(NC(=O)C(=O)Nc2ccc(Cl)c(F)c2)c1CC`, the “fold change (FC)” value [1] was 0.

For `O=C(NCc1n[nH]c2c1CCCCC2)C(=O)Nc1ccc(Cl)c(F)c1`, the “fold change (FC)” value [1] was 0.1.

`O=C(Nc1ccc(Cl)c(F)c1)C(=O)Nc1cnn2c1NCCC2` was tested, and the “fold change (FC)” value [1] was 0.

For `O=C(Nc1ccc(Cl)c(F)c1)C(=O)NC1CCc2[nH]ncc2C1` (stereo not drawn), the Kd [2] was “Not Active” and the “fold change (FC)” value [1] was 0.

For `O=C(Nc1ccc(Cl)c(F)c1)C(=O)Nc1cccc2[nH]ncc12`, the “fold change (FC)” value [1] was 0.

In the case of `Cn1ccnc1C(O)(CCNC(=O)C(=O)Nc1ccc(Cl)c(F)c1)C(F)(F)F` (stereo not drawn), the “fold change (FC)” value [1] is reported as 0.

In the case of `CC(NC(=O)C(=O)Nc1ccc(Cl)c(F)c1)c1ccc2c(c1)NC(=O)CO2` (stereo not drawn), the “fold change (FC)” value [1] is reported as 0.

For `CCN1CCCC1CNC(=O)C(=O)Nc1ccc(Cl)cc1` (stereo not drawn), the “fold change (FC)” value [1] was 0.

With `O=C(Nc1ccc(Cl)c(F)c1)C(=O)N[C@H]1CCN(Cc2ccccc2)C1` the “fold change (FC)” value [1] was 0.

For `O=C(Nc1ccc(Cl)c(F)c1)C(=O)N[C@@H]1CCN(Cc2ccccc2)C1`, the Kd [2] was “Not Active” and the “fold change (FC)” value [1] was 0.

`O=C(NCC1CCN(C2CC2)C1)C(=O)Nc1ccc(Cl)c(F)c1` (stereo not drawn) was tested, and the “fold change (FC)” value [1] was 0.3.

For `O=C(Nc1ccc(Cl)c(F)c1)C(=O)NC1CCN(C2CCCCC2)C1` (stereo not drawn), the “fold change (FC)” value [1] was 0.48.

With `O=C(NCC1CCN(CCN2CCOCC2)C1)C(=O)Nc1ccc(Cl)c(F)c1` (stereo not drawn) the “fold change (FC)” value [1] was 0.1.

`O=C(NC[C@@H]1CCCN2CCCC[C@H]12)C(=O)Nc1ccc(Cl)c(F)c1` was tested, and the “fold change (FC)” value [1] was 0.

For `CC(C)(C)c1cc(CNC(=O)C(=O)Nc2ccc(Cl)c(F)c2)n[nH]1`, the “fold change (FC)” value [1] was 0.1.

For `CC1(C)CC(NC(=O)C(=O)Nc2ccc(Cl)cc2F)CC(C)(C)N1`, the “fold change (FC)” value [1] was 0.

`CC1(C)CC(NC(=O)C(=O)Nc2ccc(Cl)cc2Cl)CC(C)(C)N1` was tested, and the “fold change (FC)” value [1] was 0.

With `Cc1cc(Cl)ccc1NC(=O)C(=O)NC1CC(C)(C)NC(C)(C)C1` the “fold change (FC)” value [1] was 0.

With `CC1(C)CC(NC(=O)C(=O)Nc2ccc(Cl)cc2C(F)(F)F)CC(C)(C)N1` the “fold change (FC)” value [1] was 0.

With `COc1cc(Cl)ccc1NC(=O)C(=O)NC1CC(C)(C)NC(C)(C)C1` the “fold change (FC)” value [1] was 0.

For `CCOc1cc(Cl)ccc1NC(=O)C(=O)NC1CC(C)(C)NC(C)(C)C1`, the “fold change (FC)” value [1] was 0.

For `CC1(C)CC(NC(=O)C(=O)Nc2ccc(Cl)cc2OCc2ccccc2)CC(C)(C)N1`, the “fold change (FC)” value [1] was 0.

With `CC1(C)CC(NC(=O)C(=O)Nc2ccc(Cl)cc2)CC(C)(C)N1` the “fold change (FC)” value [1] was 1.

From ChEMBL document CHEMBL1641443, “Design, synthesis and biological evaluation of small molecule inhibitors of CD4-gp120 binding based on virtual screening” (Bioorg Med Chem, 2011)
